The subject of data set [1] is MIA PaCa-2. The experiment in a line: Antiproliferative activity against human MIA PaCa-2 cells assessed as inhibition of cell growth incubated for 72 hrs by Celltiter-Glo luminescent assay. It counts as functional, cell-based. The following applies: MIA PaCa-2, 72 h. Put shortly:
(§1)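 Cells seeded in growth medium and held overnight at 37 °C; medium-only wells served as background. DMSO stocks were diluted in medium to 3× final and added; cells incubated 72 h at 37 °C, 5% CO2. Viability read by CellTiter-Glo luminescence after 60 min at room temperature. IC50 from curve fit, mean of duplicate.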
In general terms: ATP-based viability assays read luminescence as a measure of living cells.

The nature of data set [2]: Metabolic stability in dog liver microsomes assessed as intrinsic clearance at 1 uM incubated up to 60 mins in presence of NADPH by LC-MS/MS analysis. The class given is ADME, Canis lupus familiaris, Microsome. The note with it: read-out: CLH. The method, boiled down:
(§2)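 Liver microsomes (0.5 mg/mL) incubated at 37 °C with compound at 1.0 μM final, 3 mM MgCl2 and 1 mM NADPH in 100 mM PBS pH 7.4. Samples taken at 0, 5, 15, 30, 60 min; remaining parent measured by LC-MS/MS. k = −slope, T1/2 = 0.693/k, CLint = k/microsomal protein concentration. Midazolam served as control.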
A general note: Microsomes from liver hold many membrane-bound enzymes, among them those of drug oxidation.

The test system of data set [3] is BXPC-3. The data set can be described thus: Antiproliferative activity against human BxPC3 cells assessed as inhibition of cell growth incubated for 72 hrs by Celltiter-Glo luminescent assay. The class given is functional, cell-based. The following applies: BXPC-3, 72 h. The method, boiled down:
as §1

Data set [4] in a line: Metabolic stability in human liver microsomes assessed as intrinsic clearance at 1 uM incubated up to 60 mins in presence of NADPH by LC-MS/MS analysis. The class given is ADME, Microsome. The following applies: read-out: CLH. The method, boiled down:
as §2

Data set [5] deals with NCI-N87. The experiment in a line: Antiproliferative activity against human NCI-N87 cells assessed as inhibition of cell growth incubated for 72 hrs by Celltiter-Glo luminescent assay. It counts as functional, cell-based. The following applies: NCI-N87, 72 h. The method, boiled down:
as §1

The test system of data set [6] is HCT-116. The data set can be described thus: Antiproliferative activity against human HCT-116 cells assessed as inhibition of cell growth incubated for 72 hrs by Celltiter-Glo luminescent assay. The class given is functional, cell-based. The note with it: HCT-116, 72 h. Put shortly:
as §1

For data set [7], the system named is PANC-1. The data set can be described thus: Antiproliferative activity against human PANC-1 cells assessed as inhibition of cell growth incubated for 72 hrs by Celltiter-Glo luminescent assay. The class given is functional, cell-based. The following applies: PANC-1, 72 h. Put shortly: as §1
Data set [8] has as its system MV4-11. The data set can be described thus: Antiproliferative activity against human MV4-11 cells assessed as inhibition of cell growth incubated for 72 hrs by Celltiter-Glo luminescent assay. It counts as functional, cell-based. The following applies: MV4-11, 72 h. The method, boiled down: as §1
The subject of data set [9] is MOLM-13. The experiment in a line: Antiproliferative activity against human MOLM-13 cells assessed as inhibition of cell growth incubated for 72 hrs by Celltiter-Glo luminescent assay. The class given is functional, cell-based. The following applies: MOLM-13, 72 h. Put shortly:
as §1

Data set [10] is described as follows: Metabolic stability in monkey liver microsomes assessed as intrinsic clearance at 1 uM incubated up to 60 mins in presence of NADPH by LC-MS/MS analysis. It counts as ADME, Macaca mulatta, Microsome. The note with it: rhesus monkey, read-out: CLH. The method, boiled down: as §2
Data set [11] concerns A-375. The data set can be described thus: Antiproliferative activity against human A-375 cells assessed as inhibition of cell growth incubated for 72 hrs by Celltiter-Glo luminescent assay. The class given is functional, cell-based. The note with it: A-375, 72 h. The method, boiled down:
as §1

Data set [12] concerns the target CDK2/Cyclin A2 (Homo sapiens, UniProt P24941). The experiment in a line: Inhibition of CDK2/Cyclin A (unknown origin) preincubated for 20 mins followed by ATP addition and measured after 120 mins in presence of [33P-gamma] ATP by hotspot kinase assay. The class given is protein-complex assay. Put shortly: (§3)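 Radiometric filter-binding assay: kinase and substrate in 20 mM Hepes pH 7.5, 10 mM MgCl2, 1 mM EGTA, 0.02% Brij35, 0.02 mg/mL BSA, 0.1 mM Na3VO4, 2 mM DTT, 1% DMSO. Compound (top 1/10/27 μM, 3-fold serial dilutions) preincubated 20 min at 25 °C. ATP plus [γ-33P]ATP added to 10 μM final, reacted 120 min at 25 °C. IC50 from curve fit, duplicate mean.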

The nature of data set [13]: Metabolic stability in monkey liver microsomes assessed as half life at 1 uM incubated up to 60 mins in presence of NADPH by LC-MS/MS analysis. The class given is ADME, Macaca mulatta, Microsome. The following applies: rhesus monkey. The method, boiled down:
as §2

Data set [14] in a line: Metabolic stability in rat liver microsomes assessed as intrinsic clearance at 1 uM incubated up to 60 mins in presence of NADPH by LC-MS/MS analysis. The class given is ADME, Microsome. The following applies: read-out: CLH. Put shortly:
as §2

Data set [15] relates to A549. The experiment in a line: Antiproliferative activity against human A549 cells assessed as inhibition of cell growth incubated for 72 hrs by Celltiter-Glo luminescent assay. The class given is functional, cell-based. The following applies: A549, 72 h. Put shortly:
as §1

Data set [16] is described as follows: Metabolic stability in rat liver microsomes assessed as half life at 1 uM incubated up to 60 mins in presence of NADPH by LC-MS/MS analysis. The class given is ADME, Microsome. The method, boiled down:
as §2

The target of data set [17] is CDK9/cyclin T1 (Homo sapiens, UniProt P50750). The experiment in a line: Inhibition of CDK9/Cyclin T1 (unknown origin) preincubated for 20 mins followed by ATP addition and measured after 120 mins in presence of [33P-gamma] ATP by hotspot kinase assay. It counts as protein-complex assay.
For data set [18], the system named is SW-620. The data set can be described thus: Antiproliferative activity against human SW-620 cells assessed as inhibition of cell growth incubated for 72 hrs by Celltiter-Glo luminescent assay. The following applies: SW-620, 72 h. It counts as functional, cell-based. The method, boiled down: as §1
Data set [19] is described as follows: Metabolic stability in human liver microsomes assessed as half life at 1 uM incubated up to 60 mins in presence of NADPH by LC-MS/MS analysis. The class given is ADME, Microsome. The method, boiled down:
as §2

Data set [20] concerns HepG2. The experiment in a line: Antiproliferative activity against human HepG2 cells assessed as inhibition of cell growth incubated for 72 hrs by Celltiter-Glo luminescent assay. The class given is functional, cell-based. The following applies: HepG2, 72 h. Put shortly: as §1
Data set [21] in a line: Metabolic stability in dog liver microsomes assessed as half life at 1 uM incubated up to 60 mins in presence of NADPH by LC-MS/MS analysis. The class given is ADME, Canis lupus familiaris, Microsome. The method, boiled down:
as §2

In data set [22] the test system is NCI-H460. The data set can be described thus: Antiproliferative activity against human NCI-H460 cells assessed as inhibition of cell growth incubated for 72 hrs by Celltiter-Glo luminescent assay. It counts as functional, cell-based. The note with it: NCI-H460, 72 h. The method, boiled down:
as §1

For data set [23], the system named is MDA-MB-231. The data set can be described thus: Antiproliferative activity against human MDA-MB-231 cells assessed as inhibition of cell growth incubated for 72 hrs by Celltiter-Glo luminescent assay. The note with it: MDA-MB-231, 72 h. It counts as functional, cell-based. The method, boiled down:
as §1

The target of data set [24] is CDK9/Cyclin K (Homo sapiens, UniProt P50750). The data set can be described thus: Inhibition of CDK9/Cyclin K (unknown origin) preincubated for 20 mins followed by ATP addition and measured after 120 mins in presence of [33P-gamma] ATP by hotspot kinase assay. It counts as protein-complex assay. The method, boiled down: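 HotSpot radioisotope filter-binding assay. Kinase and substrate were mixed at room temperature in 20 mM Hepes pH 7.5 with 10 mM MgCl2, 1 mM EGTA, 0.02% Brij35, 0.02 mg/mL BSA, 0.1 mM Na3VO4, 2 mM DTT and 1% DMSO. Compound was added in a 3-fold dilution series starting at 1, 10 or 27 μM and preincubated 20 min at 25 °C. ATP plus [γ-33P]ATP (10 μM final) was then added for 120 min at 25 °C. IC50 from curve fit, duplicate mean.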

For data set [25], the target named is Cyclin-dependent kinase 7/ cyclin H (Homo sapiens, UniProt P50613). The data set can be described thus: Inhibition of CDK7/Cyclin H (unknown origin) preincubated for 20 mins followed by ATP addition and measured after 120 mins in presence of [33P-gamma] ATP by hotspot kinase assay. The class given is protein-complex assay. The method, boiled down: as §3
The species entered for data set [26] is Homo sapiens. The experiment in a line: Selectivity index, ratio of IC50 for CDK2/Cyclin A (unknown origin) to IC50 for CDK9/Cyclin T1 (unknown origin).

For orientation: pIC50 means the negative decadic logarithm of the IC50, by convention in mol/L. For orientation: half-life means the time in which the quantity being followed falls by half.

pIC50: −log10 of the molar value.

Chain of CDK9/cyclin T1 (O60563 whole entry): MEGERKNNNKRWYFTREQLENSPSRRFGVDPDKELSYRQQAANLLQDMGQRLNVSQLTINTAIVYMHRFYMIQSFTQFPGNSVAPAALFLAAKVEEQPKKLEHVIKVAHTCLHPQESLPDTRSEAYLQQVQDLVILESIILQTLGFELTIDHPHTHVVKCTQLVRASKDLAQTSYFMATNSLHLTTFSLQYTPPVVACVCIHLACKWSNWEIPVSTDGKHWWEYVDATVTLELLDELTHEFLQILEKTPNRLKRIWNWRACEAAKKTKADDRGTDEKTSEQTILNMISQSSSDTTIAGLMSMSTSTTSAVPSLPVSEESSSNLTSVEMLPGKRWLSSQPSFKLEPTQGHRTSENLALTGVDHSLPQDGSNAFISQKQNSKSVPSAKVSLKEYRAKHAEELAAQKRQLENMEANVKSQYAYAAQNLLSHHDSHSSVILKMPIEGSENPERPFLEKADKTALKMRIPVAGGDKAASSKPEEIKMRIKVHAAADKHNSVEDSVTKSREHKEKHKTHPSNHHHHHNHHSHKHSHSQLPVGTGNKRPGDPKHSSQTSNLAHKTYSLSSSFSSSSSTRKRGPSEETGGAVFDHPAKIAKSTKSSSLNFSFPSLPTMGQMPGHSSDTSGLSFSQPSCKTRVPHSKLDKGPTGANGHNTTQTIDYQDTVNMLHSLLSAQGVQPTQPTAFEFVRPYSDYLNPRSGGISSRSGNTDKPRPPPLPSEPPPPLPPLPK
Chain of CDK9/cyclin T1 (P50750 whole entry): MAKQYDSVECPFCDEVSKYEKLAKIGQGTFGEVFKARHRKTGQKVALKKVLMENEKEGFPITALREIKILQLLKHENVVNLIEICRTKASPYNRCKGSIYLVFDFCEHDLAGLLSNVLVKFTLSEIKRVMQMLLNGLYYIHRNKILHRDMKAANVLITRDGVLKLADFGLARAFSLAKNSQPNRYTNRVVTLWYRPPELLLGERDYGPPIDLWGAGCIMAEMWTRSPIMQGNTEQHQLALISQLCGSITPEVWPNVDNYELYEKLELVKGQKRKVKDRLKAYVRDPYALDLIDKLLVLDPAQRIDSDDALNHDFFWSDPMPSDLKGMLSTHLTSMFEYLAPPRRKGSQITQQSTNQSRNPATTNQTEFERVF
Chain of CDK9/Cyclin K (P50750 whole entry): as above
Chain of CDK9/Cyclin K (O75909 whole entry, further chain): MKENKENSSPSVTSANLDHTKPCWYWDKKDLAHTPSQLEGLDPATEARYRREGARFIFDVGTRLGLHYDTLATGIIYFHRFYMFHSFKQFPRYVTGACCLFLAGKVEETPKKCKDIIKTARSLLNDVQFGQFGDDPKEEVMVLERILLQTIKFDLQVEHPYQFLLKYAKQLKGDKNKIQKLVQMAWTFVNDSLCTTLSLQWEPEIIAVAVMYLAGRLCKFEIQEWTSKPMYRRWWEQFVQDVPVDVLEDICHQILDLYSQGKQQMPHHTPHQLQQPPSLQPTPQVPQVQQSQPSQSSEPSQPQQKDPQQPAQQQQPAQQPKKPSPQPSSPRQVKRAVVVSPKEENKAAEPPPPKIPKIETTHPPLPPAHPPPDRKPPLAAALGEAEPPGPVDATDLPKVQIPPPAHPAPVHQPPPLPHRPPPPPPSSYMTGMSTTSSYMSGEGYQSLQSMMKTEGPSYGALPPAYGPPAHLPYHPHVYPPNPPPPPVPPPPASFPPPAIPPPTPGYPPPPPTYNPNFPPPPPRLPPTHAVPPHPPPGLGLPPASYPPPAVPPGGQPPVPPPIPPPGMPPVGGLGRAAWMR
Chain of Cyclin-dependent kinase 7/ cyclin H (P51946 whole entry): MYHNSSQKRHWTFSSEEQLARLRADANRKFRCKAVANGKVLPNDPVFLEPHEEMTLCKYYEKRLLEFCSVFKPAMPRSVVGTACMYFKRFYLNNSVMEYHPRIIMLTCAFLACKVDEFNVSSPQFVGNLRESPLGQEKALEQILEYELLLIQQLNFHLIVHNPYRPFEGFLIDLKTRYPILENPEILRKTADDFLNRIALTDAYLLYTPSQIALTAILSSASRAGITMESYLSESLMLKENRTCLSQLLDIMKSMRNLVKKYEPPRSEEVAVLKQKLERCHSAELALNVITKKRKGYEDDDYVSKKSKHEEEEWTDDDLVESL
Chain of Cyclin-dependent kinase 7/ cyclin H (P50613 whole entry): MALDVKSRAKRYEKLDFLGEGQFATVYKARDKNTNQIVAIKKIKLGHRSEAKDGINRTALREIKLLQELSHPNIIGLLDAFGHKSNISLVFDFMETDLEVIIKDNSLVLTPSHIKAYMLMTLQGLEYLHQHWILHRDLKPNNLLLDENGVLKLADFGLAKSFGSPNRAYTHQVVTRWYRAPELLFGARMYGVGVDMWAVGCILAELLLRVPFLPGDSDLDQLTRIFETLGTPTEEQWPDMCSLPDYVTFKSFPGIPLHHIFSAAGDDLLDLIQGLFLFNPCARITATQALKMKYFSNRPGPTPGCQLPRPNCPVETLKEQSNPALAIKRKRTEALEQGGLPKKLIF

`COc1cc(F)ccc1-c1ccnc(Nc2ccc3c(N4CCOCC4)c(C(C)=O)c(=O)oc3c2)n1`: the pIC50 is 5.80 in [1]; 6.04 in data set [3]; 5.45 in [5]; 6.18 in data set [6]; 5.73 in data set [7]; 6.60 in data set [8]. In addition, the pIC50 was 6.59 in data set [9]; 6.02 in [11]; 5.88 in data set [12]; 5.63 in data set [15]; 8.06 in data set [17]; 5.57 in data set [18]. Further, the pIC50 is 6.25 in data set [20], 5.67 in data set [22] and 5.80 in data set [23]. Moreover, the microsomal CLint at 1 µM is 98.3 µL/min/mg in data set [2], 41.4 µL/min/mg in data set [4], 62.5 µL/min/mg in data set [10] and 144 µL/min/mg in [14]. In addition, the half-life at 1 µM in [13] stood at 22.2 min; in data set [16], 9.61 min; in data set [19], 33.5 min; in data set [21] it was 14.1 min.
With `CC(=O)c1c(C)c2ccc(Nc3nccc(-c4cccnc4)n3)cc2oc1=O`, the pIC50 in data set [8] is 4.89; in data set [12] it was 5.92; in data set [24] it was 6.63; in [25], under 4.57; in data set [17], 6.74. Further, the Ratio IC50 in [26] was 7.

For the origin of these results see ChEMBL document CHEMBL4765336, “Discovery of coumarin derivatives as potent and selective cyclin-dependent kinase 9 (CDK9) inhibitors with high antitumour activity” (Eur J Med Chem, 2020).
